The values that follow come from ChEMBL document CHEMBL3112446, “Discovery and optimization of a new class of pyruvate kinase inhibitors as potential therapeutics for the treatment of methicillin-resistant Staphylococcus aureus infections” (Bioorg Med Chem, 2014).

The target in data set [1] is Pyruvate kinase PKLR (Homo sapiens) (UniProt P30613). Put plainly: Inhibition human pyruvate kinase R at 10 uM. Summed up:
(§1)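 His-tagged recombinant human PK isoforms were used. Compounds were diluted in 100% DMSO and tested at 10 µM, the highest concentration tested. Values are percent inhibition of enzymatic activity.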

Data set [2] has as its system Staphylococcus aureus. Put plainly: Ratio of MIC90 for Staphylococcus aureus ATCC 29213 in presence of efflux inhibitor verapamil to MIC90 for Staphylococcus aureus ATCC 29213 in absence of efflux inhibitor verapamil. It counts as functional. Summed up: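 S. aureus ATCC 29213 broth microdilution in 96-well format, run in parallel in CAMHB with and without verapamil (200 mg/L, sub-inhibitory). Compounds were twofold serially diluted in DMSO and added to ~2.5 × 10^5 CFU/ml. Plates were incubated 18–24 h at 37 °C and read at OD600, with inhibitor-only wells subtracted as background. MIC is the lowest concentration giving complete growth inhibition versus compound-free wells, in duplicate or triplicate. The ratio compares the MIC with verapamil to the MIC without.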

Data set [3] addresses Pyruvate kinase PKM (Homo sapiens) (UniProt P14618). Put plainly: Inhibition human pyruvate kinase M2 at 10 uM. Summed up: as §1
Data set [4] is described as follows: Inhibition of methicillin-resistant Staphylococcus aureus pyruvate kinase. The note with it: read-out: IC50. Summed up: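 His-tagged MRSA PK. Compounds diluted in 100% DMSO. IC50 calculated from a triplicate 15-point titration.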
Data set [5] concerns the target Pyruvate kinase PKM (Homo sapiens) (UniProt P14618). Put plainly: Inhibition human pyruvate kinase M1 at 10 uM. An outline of the steps:
as §1

Data set [6] has as its system Staphylococcus aureus. Put plainly: Antibacterial activity against Staphylococcus aureus ATCC 29213 by two fold serial dilution method in presence of efflux inhibitor verapamil. It counts as functional. An outline of the steps: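 S. aureus ATCC29213, 96-well twofold broth microdilution in CAMHB with verapamil 200 mg/L (sub-inhibitory) versus plain CAMHB. Incubated 18–24 h at 37 °C, OD600 read, compound-plus-medium background subtracted. MIC is the lowest concentration giving complete growth inhibition relative to compound-free wells.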

For data set [7], the system named is Staphylococcus aureus. Put plainly: Inhibition of methicillin-resistant Staphylococcus aureus pyruvate kinase at 10 uM. An outline of the steps:
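His-tagged MRSA PK. Compounds diluted in 100% DMSO. Percent inhibition reported at the highest concentration tested, 10 µM.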

Data set [8] addresses Pyruvate kinase PKLR (Homo sapiens) (UniProt P30613). Put plainly: Inhibition human pyruvate kinase L at 10 uM. Summed up: as §1
The test system of data set [9] is Staphylococcus aureus. Put plainly: Bacteriostatic activity against Staphylococcus aureus harboring LAC Dpyk::ErmR mutant in Brain-Heart infusion broth medium at 1.6 uM after 8 to 24 hrs. It counts as functional, organism-based. An outline of the steps: (§2)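 S. aureus LAC pyk::ErmR (pyk replaced by an ErmR cassette) and WT overnight cultures were washed twice in PBS and diluted to OD600 0.1 (~2.5 × 10^7 cfu/ml). Media were pre-warmed (37 °C) BHI or TSB without glucose plus 1% sodium pyruvate (TSB-G+P), ±1.6 µM inhibitor. Cultures grew at 37 °C, 250 rpm. Viable counts were taken by dilution plating on glucose-free TSA plus 1% pyruvate at 0, 8 and 24 h.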

Data set [10] has as its system Staphylococcus aureus. Put plainly: Bacteriostatic activity against wild type Staphylococcus aureus at 1.6 uM after 8 to 24 hrs. The data set is classed as functional, organism-based. An outline of the steps:
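Washed overnight cultures were diluted to OD600 = 0.1 (~2.5 × 10^7 cfu/ml) in pre-warmed medium, either BHI or glucose-free TSB with 1% sodium pyruvate, ±1.6 µM compound. Grown at 37 °C with shaking at 250 rpm. Viable counts by dilution plating on glucose-free TSA with 1% pyruvate at 0, 8 and 24 h.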

The test system of data set [11] is Staphylococcus aureus. Put plainly: Bactericidal activity against Staphylococcus aureus harboring LAC Dpyk::ErmR mutant at 1.6 uM after 8 to 24 hrs. It counts as functional, organism-based. An outline of the steps: as §2
Data set [12] has as its system Staphylococcus aureus. Put plainly: Antibacterial activity against methicillin-resistant Staphylococcus aureus MW2 by two fold serial dilution method. The data set is classed as functional.
Data set [13] deals with Staphylococcus aureus. Put plainly: Bacteriostatic activity against Staphylococcus aureus harboring LAC Dpyk::ErmR mutant in TSB-G+P medium at 1.6 uM after 8 to 24 hrs. The data set is classed as functional, organism-based. An outline of the steps: as §2
For data set [14], the system named is HEK293. Put plainly: Cytotoxicity against HEK293 cells assessed as cell viability at 1 ug/ml. The data set is classed as cell-based. The note with it: human.
The test system of data set [15] is HEK293. Put plainly: Cytotoxicity against HEK293 cells assessed as cell viability at 100 ug/ml. The note with it: human. It counts as cell-based.
The subject of data set [16] is HEK293. Put plainly: Cytotoxicity against HEK293 cells assessed as cell viability at 10 ug/ml. The note with it: human. The data set is classed as cell-based.
The test system of data set [17] is Staphylococcus aureus. Put plainly: Antibacterial activity against Staphylococcus aureus […]. It counts as functional.
Data set [18] relates to Staphylococcus aureus. Put plainly: Antibacterial activity against Staphylococcus aureus MRSA252. It counts as functional.

The structures appear in SMILES notation. In brackets after ≈: the same amount, converted by molar mass. Activity calls are given as the source filed them. The calls are words filed in the database; no cut-off is given here.

Sequence of Pyruvate kinase PKM (Homo sapiens) (P14618 2-531 limits assumed): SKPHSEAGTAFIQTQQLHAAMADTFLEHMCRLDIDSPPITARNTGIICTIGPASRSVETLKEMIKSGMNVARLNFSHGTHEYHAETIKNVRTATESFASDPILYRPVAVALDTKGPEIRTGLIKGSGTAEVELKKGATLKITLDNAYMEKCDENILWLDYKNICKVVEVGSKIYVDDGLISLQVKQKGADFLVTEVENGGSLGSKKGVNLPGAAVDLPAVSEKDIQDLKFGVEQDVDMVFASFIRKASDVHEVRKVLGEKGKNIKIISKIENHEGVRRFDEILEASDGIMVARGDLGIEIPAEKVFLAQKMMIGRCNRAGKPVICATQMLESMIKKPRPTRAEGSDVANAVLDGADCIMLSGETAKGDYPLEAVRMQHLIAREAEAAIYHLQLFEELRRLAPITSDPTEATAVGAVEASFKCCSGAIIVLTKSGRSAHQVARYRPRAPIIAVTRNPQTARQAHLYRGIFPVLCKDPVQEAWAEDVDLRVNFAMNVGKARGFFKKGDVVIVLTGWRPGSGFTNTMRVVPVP
Sequence of Pyruvate kinase PKLR (Homo sapiens) (P30613 whole entry, looked up, the tested form may be a part, canonical isoform): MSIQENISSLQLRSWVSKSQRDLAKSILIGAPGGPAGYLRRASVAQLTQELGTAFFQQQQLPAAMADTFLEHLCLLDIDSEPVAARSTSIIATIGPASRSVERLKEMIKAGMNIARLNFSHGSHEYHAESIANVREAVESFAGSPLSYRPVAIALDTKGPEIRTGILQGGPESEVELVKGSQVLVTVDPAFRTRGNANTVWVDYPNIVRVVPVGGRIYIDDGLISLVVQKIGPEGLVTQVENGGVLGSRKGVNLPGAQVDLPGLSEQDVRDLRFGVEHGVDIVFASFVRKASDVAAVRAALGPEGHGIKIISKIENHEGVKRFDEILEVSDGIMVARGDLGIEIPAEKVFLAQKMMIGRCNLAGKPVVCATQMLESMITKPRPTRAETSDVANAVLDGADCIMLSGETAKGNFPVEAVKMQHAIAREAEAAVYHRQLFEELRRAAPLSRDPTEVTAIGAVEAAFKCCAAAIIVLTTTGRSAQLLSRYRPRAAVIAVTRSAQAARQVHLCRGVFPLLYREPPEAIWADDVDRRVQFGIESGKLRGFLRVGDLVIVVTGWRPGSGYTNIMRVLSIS

`Brc1cc2cc(-c3cc4cc(Br)c(Br)cc4[nH]3)[nH]c2cc1Br`: the inhibition is 20.7% in [1]; 2.3% in [3]; 11.1% in data set [5]; 97.6% in [7]; 8.2% in data set [8]. Besides, the Ratio in data set [2] was found to be 4. Further, the IC50 in [4] was determined as 2 nM. For the same compound, in [6], the minimal inhibitory concentration (MIC) was found to be 16 µg/mL.

As for `Clc1ccc2[nH]c(-c3cc4ccc(Br)cc4[nH]3)cc2c1`, the result in data set [9] and in [10] was Active. The IC50 in data set [4] stood at 2 nM. Also, the outcome in [11] and in data set [13] was inactive. Moreover, the minimum inhibitory concentration (MIC) turned out to be 0.5 µg/mL (≈ 1.45 µM) in data set [12] and 0.5 µg/mL in data set [6].

As for `Brc1ccc2cc(-c3cc4ccc(Br)cc4[nH]3)[nH]c2c1`, the inhibition stood at 18.3% in data set [1]; 0.1% in [3]; 10.3% in [5]; 84.9% in data set [7]; 7.9% in data set [8]. Further, the Cell viability in data set [14] turned out to be 103%; in data set [15], 118%; in [16], 106%. For the same compound, the Ratio in data set [2] came to 32. In addition, the half-inhibitory concentration (IC50) in data set [4] came to 7 nM. The MIC in data set [6] was found to be 0.5 µg/mL.

As to `O=C1NC[C@@H](c2c[nH]c3cc(Br)ccc23)N[C@H]1c1c[nH]c2cc(Br)ccc12` (relative stereo) [CIS-3,4-DIHYDROHAMACANTHIN B], the MIC in data set [17] and in [18] was 12.5 µg/mL (≈ 25.6 µM) throughout. Moreover, in data set [4], the IC50 stood at 16 nM.
